Experimental data reported in ChEMBL document CHEMBL1629690, “Development of hexadecyloxypropyl tenofovir (CMX157) for treatment of infection caused by wild-type and nucleoside/nucleotide-resistant HIV” (Antimicrob Agents Chemother, 2010).
pEC50: −log10 of the molar value.

system: Human immunodeficiency virus 1; assay: Antiviral activity against HIV1 isolate 211 harboring reverse transcriptase D67N/K70R/T215F/K219E/M184V mutant gene by phenosense assay relative to wild type; assay type: functional; details: not given
Procedure, shortened: (§1)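 PhenoSense HIV recombinant virus assay: patient-derived HIV-1 with major NRTI resistance mutations tested against increasing drug concentrations to give inhibition curves. EC50 is the concentration giving 50% inhibition. Fold change is the test recombinant EC50 divided by the EC50 of a drug-sensitive wild-type reference virus. Panel of 30 NRTI-resistant isolates plus two wild-type viruses.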

Structure (SMILES)	fold change (FC)
CCCCCCCCCCCCCCCCOCCCOP(=O)(O)CO[C@H](C)Cn1cnc2c(N)ncnc21 [TENOFOVIR EXALIDEX]	1

system: Human immunodeficiency virus 1; assay: Antiviral activity against HIV1 isolate 194 harboring reverse transcriptase M41L/T215Y/M184V mutant gene by phenosense assay relative to wild type; assay type: functional; details: not given
Procedure, shortened: (§2)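 Recombinant-virus PhenoSense HIV assay run on a panel of 30 NRTI-resistant HIV-1 mutants and two wild-type viruses. Each virus is tested across increasing drug concentrations to give an inhibition curve and EC50. Fold change is the test recombinant EC50 divided by the EC50 of the drug-sensitive wild-type reference virus.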

Structure (SMILES)	fold change (FC)
CCCCCCCCCCCCCCCCOCCCOP(=O)(O)CO[C@H](C)Cn1cnc2c(N)ncnc21 [TENOFOVIR EXALIDEX]	1.6

system: Human immunodeficiency virus 1; assay: Antiviral activity against HIV1 isolate 162 harboring reverse transcriptase A62V/V75I/F77L/Y115F/F116Y/Q151M/M184V mutant gene by phenosense assay relative to wild type; assay type: functional; details: not given; procedure, shortened: as §2

Structure (SMILES)	fold change (FC)
CCCCCCCCCCCCCCCCOCCCOP(=O)(O)CO[C@H](C)Cn1cnc2c(N)ncnc21 [TENOFOVIR EXALIDEX]	1.6

system: Human immunodeficiency virus 1; assay: Antiviral activity against HIV1 isolate 069 harboring reverse transcriptase D67E/T69SSG/V75M/M184V/L210W/T215Y mutant gene by phenosense assay; assay type: functional, organism-based; details: Human immunodeficiency virus 1, isolate 069; procedure, shortened: as §2

Structure (SMILES)	pEC50
CCCCCCCCCCCCCCCCOCCCOP(=O)(O)CO[C@H](C)Cn1cnc2c(N)ncnc21 [TENOFOVIR EXALIDEX]	7.96

system: Human immunodeficiency virus 1; assay: Antiviral activity against HIV1 isolate 203 harboring reverse transcriptase M41L/L210W/T215Y/M184V mutant gene by phenosense assay; assay type: functional, organism-based; details: Human immunodeficiency virus 1, isolate 203; procedure, shortened: as §1

Structure (SMILES)	pEC50
CCCCCCCCCCCCCCCCOCCCOP(=O)(O)CO[C@H](C)Cn1cnc2c(N)ncnc21 [TENOFOVIR EXALIDEX]	8.72

system: Human immunodeficiency virus 1; assay: Antiviral activity against HIV1 isolate 069 harboring reverse transcriptase D67E/T69SSG/V75M/M184V/L210W/T215Y mutant gene by phenosense assay relative to wild type; assay type: functional; details: not given; procedure, shortened: as §2

Structure (SMILES)	fold change (FC)
CCCCCCCCCCCCCCCCOCCCOP(=O)(O)CO[C@H](C)Cn1cnc2c(N)ncnc21 [TENOFOVIR EXALIDEX]	6.1

system: Human immunodeficiency virus 1; assay: Antiviral activity against HIV1 isolate 203 harboring reverse transcriptase M41L/L210W/T215Y/M184V mutant gene by phenosense assay relative to wild type; assay type: functional; details: not given; procedure, shortened: as §1

Structure (SMILES)	fold change (FC)
CCCCCCCCCCCCCCCCOCCCOP(=O)(O)CO[C@H](C)Cn1cnc2c(N)ncnc21 [TENOFOVIR EXALIDEX]	1

system: Human immunodeficiency virus 1; assay: Antiviral activity against HIV1 isolate 063 harboring reverse transcriptase M41L/D67N/K70R/M184V/L210W/T215Y/K219E mutant gene by phenosense assay; assay type: functional, organism-based; details: Human immunodeficiency virus 1, isolate 063; procedure, shortened: as §2

Structure (SMILES)	pEC50
CCCCCCCCCCCCCCCCOCCCOP(=O)(O)CO[C@H](C)Cn1cnc2c(N)ncnc21 [TENOFOVIR EXALIDEX]	8.28

system: Human immunodeficiency virus 1; assay: Antiviral activity against HIV1 isolate 206 harboring reverse transcriptase D67N/K70R mutant gene by phenosense assay relative to wild type; assay type: functional; details: not given; procedure, shortened: as §1

Structure (SMILES)	fold change (FC)
CCCCCCCCCCCCCCCCOCCCOP(=O)(O)CO[C@H](C)Cn1cnc2c(N)ncnc21 [TENOFOVIR EXALIDEX]	3

system: Human immunodeficiency virus 1; assay: Antiviral activity against HIV1 isolate 188 harboring reverse transcriptase T215Y/M184V mutant gene by phenosense assay; assay type: functional, organism-based; details: Human immunodeficiency virus 1, isolate 188; procedure, shortened: as §2

Structure (SMILES)	pEC50
CCCCCCCCCCCCCCCCOCCCOP(=O)(O)CO[C@H](C)Cn1cnc2c(N)ncnc21 [TENOFOVIR EXALIDEX]	8.77

system: Human immunodeficiency virus 1; assay: Antiviral activity against HIV1 isolate 071 harboring reverse transcriptase 65R/S68N/184V mutant gene by phenosense assay relative to wild type; assay type: functional; details: not given; procedure, shortened: as §2

Structure (SMILES)	fold change (FC)
CCCCCCCCCCCCCCCCOCCCOP(=O)(O)CO[C@H](C)Cn1cnc2c(N)ncnc21 [TENOFOVIR EXALIDEX]	1.5

system: Human immunodeficiency virus 1; assay: Antiviral activity against HIV1 isolate 153 harboring reverse transcriptase L74V mutant gene by phenosense assay; assay type: functional, organism-based; details: Human immunodeficiency virus 1, isolate 153; procedure, shortened: as §2

Structure (SMILES)	pEC50
CCCCCCCCCCCCCCCCOCCCOP(=O)(O)CO[C@H](C)Cn1cnc2c(N)ncnc21 [TENOFOVIR EXALIDEX]	8.92

system: Human immunodeficiency virus 1; assay: Antiviral activity against HIV1 isolate 067 harboring reverse transcriptase A62V/D67G/T69SVG/V75I/T215I mutant gene by phenosense assay; assay type: functional, organism-based; details: Human immunodeficiency virus 1, isolate 067; procedure, shortened: as §2

Structure (SMILES)	pEC50
CCCCCCCCCCCCCCCCOCCCOP(=O)(O)CO[C@H](C)Cn1cnc2c(N)ncnc21 [TENOFOVIR EXALIDEX]	7.24

system: Human immunodeficiency virus 1; assay: Antiviral activity against HIV1 isolate 212 harboring reverse transcriptase L210W/T215Y mutant gene by phenosense assay relative to wild type; assay type: functional; details: not given; procedure, shortened: as §1

Structure (SMILES)	fold change (FC)
CCCCCCCCCCCCCCCCOCCCOP(=O)(O)CO[C@H](C)Cn1cnc2c(N)ncnc21 [TENOFOVIR EXALIDEX]	1.5

system: Human immunodeficiency virus 1; assay: Antiviral activity against HIV1 isolate 070 harboring reverse transcriptase 65R/S68G mutant gene by phenosense assay relative to wild type; assay type: functional; details: not given; procedure, shortened: as §2

Structure (SMILES)	fold change (FC)
CCCCCCCCCCCCCCCCOCCCOP(=O)(O)CO[C@H](C)Cn1cnc2c(N)ncnc21 [TENOFOVIR EXALIDEX]	1.9

system: Human immunodeficiency virus 1; assay: Antiviral activity against HIV1 isolate 192 harboring reverse transcriptase M41L/T215Y mutant gene by phenosense assay relative to wild type; assay type: functional; details: not given; procedure, shortened: as §2

Structure (SMILES)	fold change (FC)
CCCCCCCCCCCCCCCCOCCCOP(=O)(O)CO[C@H](C)Cn1cnc2c(N)ncnc21 [TENOFOVIR EXALIDEX]	2.1

system: Human immunodeficiency virus 1; assay: Antiviral activity against HIV1 isolate 201 harboring reverse transcriptase M41L/L210W/T215Y mutant gene by phenosense assay; assay type: functional, organism-based; details: Human immunodeficiency virus 1, isolate 201; procedure, shortened: as §2

Structure (SMILES)	pEC50
CCCCCCCCCCCCCCCCOCCCOP(=O)(O)CO[C@H](C)Cn1cnc2c(N)ncnc21 [TENOFOVIR EXALIDEX]	8.18

system: Human immunodeficiency virus 1; assay: Antiviral activity against HIV1 isolate 215 harboring reverse transcriptase D67N/K70E mutant gene by phenosense assay; assay type: functional, organism-based; details: Human immunodeficiency virus 1, isolate 215; procedure, shortened: as §1

Structure (SMILES)	pEC50
CCCCCCCCCCCCCCCCOCCCOP(=O)(O)CO[C@H](C)Cn1cnc2c(N)ncnc21 [TENOFOVIR EXALIDEX]	8.68
